Entries after “also recorded” stand apart in the source; their conditions may differ.
Key:
sfWDS [1] = molecular target: T1, sfWDS (Spodoptera frugiperda, UniProt A0A2H1VC02); assay: Sf9 cell degradation assay; type: cell-based; settings: Sf9 cells
Summary of the method: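 Sf9 cells in ESF921 medium, split into 1e6-cell aliquots and treated 24 h with test compound or DMSO. For sfWDS, some treatments at 10 μM ± bortezomib 10 μM. Lysed in Tris-SDS, then acetone precipitation, urea reduction/alkylation, Trypsin/LysC digest and MCX cleanup. Stable-isotope peptide standards spiked in; targeted MS. Signal normalised to isotope and total peptide, as % of DMSO. n = 4. Dose-response by 4-parameter fit.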

Sf9 cells = assay: PROTAC cellular permeability and distribution measured by LCMS; type: in vitro ADME, Spodoptera frugiperda; settings: 10 µM, 24 h
sfWDS [2] = molecular target: T1, sfWDS; assay: In vitro ubiquitination; type: biochemical; settings: listed as MS67
WDR5 = settings: MV4-11 cells ref 34; cited from earlier work

With Cc1ncsc1-c1ccc([C@H](C)NC(=O)[C@@H]2C[C@@H](O)CN2C(=O)[C@@H](NC(=O)CNC(=O)c2ccc(F)c(-c3ccc(N4C[C@@H](C)N(C)[C@@H](C)C4)c(NC(=O)c4c[nH]c(=O)cc4C(F)(F)F)c3)c2)C(C)(C)C)cc1 [Compound 12] the “degradation of sfWDS in cell” value (sfWDS [1]) was “did not demonstrate in cell degradation”, the “degradation of sfWDS in cell” value (sfWDS [1]; listed as MS67) was “failed to prompt degradation of sfWDS; also recorded: did not show degradation in cells” and the “PROTAC in cells (of total PROTAC recovery, cells vs media)” value (Sf9 cells) was “only detected at very low intracellular levels”. The “IVQ Y/N (ubiquitination of sfWDS)” value (sfWDS [2]) was “polyubiquitination of sfWDS was observed in a dose-dependent manner” and the “Dmax, degradation of WDR5” value (WDR5) was 94%.

Reference: PMC11982377 (Communications Biology, 2025)
